IDH1 mut inh = IDH1 R132H (human) inhibition | IDH1 R132H reductase, diaphorase/resazurin fluorescence, 60 min | inhibition, % at 10 µM | hit rate 0.18% among 70,000 | O75874 | AID 624101; in the data active = inhibition above about 34%; inconclusive = no clear call, values can overlap the other calls; inactive = below about 11%
Target sequence (O75874 whole entry R132H): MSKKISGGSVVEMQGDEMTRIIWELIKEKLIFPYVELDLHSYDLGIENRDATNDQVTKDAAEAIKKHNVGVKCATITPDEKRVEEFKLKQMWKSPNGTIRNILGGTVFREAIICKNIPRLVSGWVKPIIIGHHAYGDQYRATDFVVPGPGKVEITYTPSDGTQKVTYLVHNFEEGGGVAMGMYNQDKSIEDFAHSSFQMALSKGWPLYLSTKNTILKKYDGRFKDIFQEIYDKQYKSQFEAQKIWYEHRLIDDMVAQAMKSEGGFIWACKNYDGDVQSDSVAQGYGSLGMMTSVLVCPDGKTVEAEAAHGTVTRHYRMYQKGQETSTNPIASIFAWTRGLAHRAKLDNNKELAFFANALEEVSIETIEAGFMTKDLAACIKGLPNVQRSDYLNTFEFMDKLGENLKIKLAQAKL
GASC1 inh = inhibitors of human demethylase GASC-1 KDM4C | Q9H3R0 | GST-KDM4C 2-372, H3K9me3 peptide, LANCE TR-FRET | inhibition, % at 12.5 µM | hit rate 0.15% among 96,000 | AID 720574;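 active = mean replicate inhibition above about 25%, with at least 55% of replicates also reaching it, limit read from the data, passing the limit was not always enough; inconclusive = only one of those two conditions met; inactive = neither condition met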
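reagent = H3K9me3 peptide substrate, Fe(II), 2-oxoglutarate | system = GST-tagged GASC-1 (JMJD2C) catalytic fragment, aa 2-372 | amount = enzyme final amount 10 nM | read-out = Fall in 671/618 emission ratio as inhibition | medium = HEPES buffer, pH 7.5, plus ascorbate | schedule = 30 min reaction, 60 min detection, RT | measured by = LANCE TR-FRET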
T cruzi growth-1 = blocks T. cruzi growth in NIH3T3 culture | inhibition, % at 8.34 µM | T. cruzi beta-gal in NIH3T3, GalScreen luminescence, 90 h | hit rate 5.9% among 77,000;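 active = mean inhibition above about 93%, with at least 55% of replicates each passing it, limit read from the data, passing the limit was not always enough; inconclusive = only one of those two conditions holds; inactive = neither condition holds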
Pf Dd2 inh = P. falciparum Dd2 growth inhibition. SYBR Green, 72 h; hits give low values. hit rate 2.3% among 94,000. activity change, % at 10 µM; in the data active = activity change below about -80%; inconclusive = no clear call, values can overlap the other calls
T cruzi growth-2 = Trypanosoma cruzi proliferation inhibition; inhibition, % at 8.35 µM; shares compounds with T cruzi growth-1; T. cruzi beta-gal in NIH3T3, GalScreen luminescence, 90 h; hit rate 72% among 5,600; AID 651739;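 active = mean replicate inhibition above about 95% and at least 55% of replicates individually reaching it, limit read from the data; inconclusive = only one of the two criteria is met; inactive = neither criterion is met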
T cruzi growth-3 = inhibitors of T. cruzi proliferation | hit rate 21% among 5,600 | shares compounds with T cruzi growth-1 | inhibition, % at 2.09 µM | T. cruzi beta-gal in NIH3T3, GalScreen luminescence, 90 h;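 active = mean inhibition above about 95%, with at least 55% of replicates also reaching it, limit read from the data; inconclusive = meets just one of the two conditions; inactive = meets neither condition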
NIH3T3 tox = kills mouse NIH/3T3 fibroblasts. shares compounds with T cruzi growth-1. hit rate 14% among 5,600. AID 651742. NIH/3T3 viability, CellTiter-Glo ATP luminescence, 90 h. cytotoxicity (signal decrease), % at 8.35 µM;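 active = mean signal decrease across replicates above about 35% based on untreated-well scatter, with enough replicates individually passing, limit read from the data; inconclusive = no rule stated though some were filed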
NIH3T3 tox 2 = NIH/3T3 (mouse) viability loss; shares compounds with T cruzi growth-1; NIH/3T3 viability, CellTiter-Glo ATP luminescence, 90 h; inhibition, % at 24.9 µM; hit rate 56% among 5,600;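 active = mean loss of cell viability signal at or above a set limit, and enough replicates individually reaching it; inconclusive = meets only the mean limit or only the replicate share; inactive = meets neither condition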
Hits are given with their value; 0 = inactive; ? = inconclusive; - = no result given. Only some compounds are listed: those with a hit (about 5.8% of all), similar ones and a draw of the others.

SMILES	IDH1 mut inh	GASC1 inh	T cruzi growth-1	Pf Dd2 inh	T cruzi growth-2	T cruzi growth-3	NIH3T3 tox	NIH3T3 tox 2
C[C@H](O)C#Cc1ccc2c(c1)O[C@@H](CN(C)Cc1ccncc1)[C@@H](C)CN([C@H](C)CO)S2(=O)=O	-	0	0	0	-	-	-	-
C[C@H](CO)N1C[C@H](C)[C@H](CN(C)C(=O)c2ccncc2)Oc2cc(C#CC3CC3)ccc2S1(=O)=O	0	0	103	0	0	0	0	28
COC(=O)CCCCCCC(=O)N/N=C/c1c(CO)cnc(C)c1O	0	-	-	-	-	-	-	-
O=S1(=O)NC(=NCCCCO)c2ccccc21	0	-	-	-	-	-	-	-
C[C@@H]1CN([C@@H](C)CO)C(=O)c2cc(-c3ccncc3)cnc2O[C@H]1CN(C)Cc1ccc(Oc2ccccc2)cc1	0	0	94	0	102	0	41	104
CC(C)NC(=O)N1[C@H](CO)[C@@H](c2ccc(-c3ccc(F)cc3)cc2)[C@@H]1C#N	-	0	0	0	-	-	-	-
COc1ccc(S(=O)(=O)Nc2cccc3c2O[C@H](CN(C)Cc2ccc(Cl)c(Cl)c2)[C@H](C)CN([C@H](C)CO)C3=O)cc1	0	0	0	0	-	-	-	-
COc1ccc(S(=O)(=O)N2CCCCN3[C@H](C2)[C@H](c2ccc(-c4cccnc4)cc2)[C@@H]3CO)cc1	-	0	104.0	0	0	0	0	0
N#C[C@@H]1[C@@H](c2ccc(C#CC3(O)CCCC3)cc2)[C@@H](CO)N1C(=O)C1CCCCC1	-	0	97	0	110	0	0	?
c1ccc2c(c1)n(CCN1CCOCC1)c1nc(C34CC5CC(CC(C5)C3)C4)cn21	0	-	-	-	-	-	-	-
COc1ccc(S(=O)(=O)N(C)C[C@@H]2OCCCC[C@@H](C)Oc3ccc(NC(=O)Nc4ccccc4)cc3C(=O)N([C@H](C)CO)C[C@H]2C)cc1	0	0	104	0	104	0	0	0
CCCn1cc(NC(=O)C2CC(c3ccccc3O)=NO2)cn1 (centres undefined)	0	-	-	-	-	-	-	-
N#Cc1c(NC(=O)CSc2n[nH]c(-c3ccc(Cl)cc3Cl)n2)sc2c1CCCC2	0	-	-	-	-	-	-	-
CN1C(=O)c2cc(NC(=O)C3CC3)ccc2OC[C@@H]2O[C@@H](CC(=O)NCCN3CCCC3)CC[C@H]21	-	0	0	0	-	-	-	-
O=C(C[C@@H]1C[C@@H]2c3cc(NC(=O)c4ccc5c(c4)OCO5)ccc3O[C@@H]2[C@H](CO)O1)NCc1ccc(Cl)cc1	0	0	0	0	-	-	-	-
COc1cccc(-n2nnnc2SCC(=O)Nc2c(C)cc(C)cc2C)c1	0	-	-	-	-	-	-	-
C[C@@H]1CCCCO[C@H](CN(C)C(=O)Nc2cccc3ccccc23)[C@H](C)CN([C@@H](C)CO)C(=O)c2cc(NC(=O)C3CCCCC3)ccc2O1	-	0	0	0	-	-	-	-
COc1ccc(-c2ccc3n(c2=O)C[C@H]2[C@H](CO)[C@@H](C(=O)N(C)C)N(CC4CC4)[C@@H]32)cc1	-	0	103	0	0	0	0	0
CN1C(=O)c2cc(NC(=O)Nc3ccc(Cl)cc3)ccc2OC[C@@H]2O[C@H](CC(=O)NCCN3CCCCC3)CC[C@@H]21	-	0	103	0	108	0	0	0
CNC[C@H]1OCc2cn(nn2)CCCC(=O)N([C@H](C)CO)C[C@H]1C	0	0	?	0	0	0	0	0
CO[C@@H]1CN(C)C(=O)c2cc(NS(=O)(=O)c3cccc(F)c3)ccc2OC[C@H](C)N(Cc2cc(F)ccc2F)C[C@H]1C	0	0	0	0	-	-	-	-
O=S(=O)(c1ccc(F)cc1)N1CCCCN2[C@H](CO)[C@H](c3ccc(-c4ccccc4F)cc3)[C@@H]2C1	-	-	110.6	0	104.3	0	0	93.6
Nc1c(Cl)cc(NC(=O)CCCC(=O)O)cc1Cl	0	-	-	-	-	-	-	-
C[C@@H]1CN([C@@H](C)CO)C(=O)c2cccc(NC(=O)c3ccc(-c4nccs4)cc3)c2O[C@@H]1CN(C)Cc1ccc(-c2ccccc2)cc1	0	0	0	0	-	-	-	-
N#Cc1cccc(-c2ccc3c(c2)[C@@H]2[C@@H](CCN2C(=O)c2ccc4c(c2)OCO4)[C@H](CO)N3)c1	-	0	?	0	97.2	0	0	48.0
SMILES	IDH1 mut inh	GASC1 inh	T cruzi growth-1	Pf Dd2 inh	T cruzi growth-2	T cruzi growth-3	NIH3T3 tox	NIH3T3 tox 2
COc1cccc2cc(C(=O)C3C(=O)C(=O)N(Cc4ccco4)C3c3ccc(F)cc3)oc12 (centres undefined)	0	-	-	-	-	-	-	-
O=C(CSc1nnnn1-c1ccccc1)Nc1ccc(-c2ccc([N+](=O)[O-])cc2)cc1	0	-	-	-	-	-	-	-
O=S(=O)(c1ccc(F)cc1)N1CCCCN2[C@H](C1)[C@@H](c1ccc(-c3ccccc3F)cc1)[C@@H]2CO	-	-	107.3	0	101.0	0	0	42.1
COC(=O)c1cccc(NC(=O)COc2ccc([N+](=O)[O-])cc2)c1	0	-	-	-	-	-	-	-
COc1ccc(C#Cc2ccc([C@H]3[C@H]4CN(S(=O)(=O)c5ccccc5)CCCCN4[C@H]3CO)cc2)cc1	-	0	107	0	111	99	0	52
O=C(C[C@@H]1CC[C@@H]2[C@H](COC[C@@H](O)CN2Cc2ccccc2)O1)N[C@@H]1CCN(Cc2ccccc2)C1	-	0	?	0	?	0	0	0
CN(C)[C@@H]1CCc2[nH]c3ccc(NC(=O)c4ccc(F)cc4)cc3c2C1	0	-	-	-	-	-	-	-
COc1ccccc1CNC(=O)C[C@@H]1CC[C@@H](NC(C)=O)[C@H](CO)O1	0	0	?	0	0	0	0	0
C/C=C/c1ccc([C@H]2[C@@H](CO)N3CCCCN(S(=O)(=O)c4ccc(F)cc4)C[C@H]23)cc1	-	0	?	0	108	0	0	103
CN1C(=O)c2cc(NC(=O)c3ccc(F)c(F)c3)ccc2OC[C@H]2O[C@H](CC(=O)N[C@H]3CCN(Cc4ccccc4)C3)CC[C@@H]21	-	0	108	-	0	0	0	0
C[C@H]1CCCCO[C@H](CN(C)S(=O)(=O)c2ccc(Cl)cc2)[C@@H](C)CN([C@@H](C)CO)C(=O)c2cc(NS(=O)(=O)c3cccs3)ccc2O1	-	0	113.9	-	104.3	0	0	0
CC(C)c1ccc2c(c1)c1c3c(cncn32)CCC1	0	-	-	-	-	-	-	-
C[C@@H]1CN([C@@H](C)CO)C(=O)c2cc(C#Cc3ccccc3)cnc2O[C@H]1CN(C)S(=O)(=O)c1ccccc1F	0	-	0	0	-	-	-	-
CN1c2ccc(-c3cccc(F)c3)cc2[C@H]2[C@H](CCN2C(=O)CC2CC2)[C@@H]1CO	-	0	98	0	102	0	0	0
C[C@@H]1CCCCO[C@H](CN(C)CC2CCCCC2)[C@H](C)CN([C@@H](C)CO)C(=O)c2cc(NC(=O)Nc3ccc(F)cc3)ccc2O1	-	0	120	0	97	114	54	103
CCNC(=O)[C@@H]1[C@@H](CO)[C@@H]2Cn3c(ccc(-c4ccccc4OC)c3=O)[C@@H]2N1S(C)(=O)=O	-	0	111	0	0	0	0	0
C[C@H](CO)N1C[C@H](C)[C@@H](CN(C)Cc2ccc(Cl)c(Cl)c2)Oc2c(NC(=O)c3nc4ccccc4s3)cccc2C1=O	0	0	102	0	99	0	0	0

Screening data from PubChem.
